The source of these data is ChEMBL document CHEMBL3091378, “Design, synthesis and biological evaluation of α-substituted isonipecotic acid benzothiazole analogues as potent bacterial type II topoisomerase inhibitors” (Bioorg Med Chem Lett, 2013).

Converted amounts (≈) assume the structure as drawn. The source made the active and inactive calls. The rule behind the calls is not given here. Some results are limits rather than exact numbers.

Series [1] has as its system Staphylococcus aureus. In words: Antibacterial activity against Staphylococcus aureus ATCC 29213 assessed as growth inhibition after 16 to 20 hrs by broth microdilution method. It is filed as functional. The method in brief:
(§1)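 Broth microdilution susceptibility testing following the CLSI M7-A7 standard; MIC determined.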

A short description of series [2]: Inhibition of Escherichia coli DNA gyrase ATPase subunit A2B2 after 60 mins by malachite green staining assay. The method in brief: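 E. coli gyrase A2B2, 10 nM, with 0.08 mg/mL DNA in 35 mM Tris pH 7.5, 24 mM KCl, 2 mM MgCl2, 6.5% glycerol, 0.1 mg/mL BSA, 2 mM DTT, 5% DMSO. Started with 1 mM ATP, 30 °C for 60 min. Phosphate read with malachite green at 600 nm after 5 min. IC50 taken against no-compound and no-enzyme controls.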

For the next series, the system named is Streptococcus pyogenes. The experiment in a line: Antibacterial activity against Streptococcus pyogenes ATCC 51339 assessed as growth inhibition after 16 to 20 hrs by broth microdilution method. It is filed as functional. The method in brief: as §1
The subject of another series is Enterococcus faecalis. The experiment in a line: Antibacterial activity against Enterococcus faecalis ATCC 29212 assessed as growth inhibition after 16 to 20 hrs by broth microdilution method. Type of series: functional. The essentials: as §1
The test system of a further series is Haemophilus influenzae. In words: Antibacterial activity against Haemophilus influenzae ATCC 49247 assessed as growth inhibition after 16 to 20 hrs by broth microdilution method. Type of series: functional. The essentials: as §1
The nature of series [3]: Solubility of the compound in PBS at pH 7.4 after 24 hrs by turbidimetric analysis. Type of series: physicochemical. The essentials: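 Doubling dilutions in DMSO diluted 20-fold into 100 mM PBS pH 7.4, equilibrated 24 h at room temperature, absorbance read at 620 nm. Value is the highest concentration with no measurable precipitate.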
A short description of series [4]: Plasma protein binding in rat. Particulars: read-out: PPB (converted). It is filed as ADME, cell-free.
A short description of series [5]: AUC in mouse at 3 mg/kg, iv. Type of series: ADME, organism-based. Also noted: dose 3 mg/kg, route intravenous. The conditions noted are these: plasma. The method in brief: (§2)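 Single 3 mg/kg dose given as an IV bolus by tail vein or by oral gavage, dose volume 5 mL/kg. Rats were bled by jugular vein catheter. Anaesthetised mice were bled from the retro-orbital plexus. Plasma was extracted into methanol and drug measured by LC/MS/MS. Cmax (oral), AUC and clearance (IV) and bioavailability were calculated from plasma concentrations.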

The target of the next series is DNA gyrase (Staphylococcus aureus, UniProt P0A0K8+P20831). In words: Inhibition of Staphylococcus aureus DNA gyrase ATPase subunit GyrA2/GyrB2 after 60 mins by malachite green staining assay. It is filed as protein-complex assay. The method in brief:
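S. aureus gyrase A2B2, 10 nM, with 0.08 mg/mL DNA in 40 mM HEPES pH 7.6, 10 mM Mg acetate, 0.5 M K glutamate, 0.01 mg/mL BSA, 2 mM DTT, 5% DMSO. Reaction started with 1 mM ATP and run 60 min at 30 °C. Malachite green absorbance read at 600 nm. IC50 derived using no-compound and no-enzyme controls.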

A short description of series [6]: Cmax in mouse at 3 mg/kg, po. Type of series: ADME, organism-based. Particulars: in vivo. More on the design: dose 3 mg/kg, route oral. The essentials: as §2
Series [7] can be described thus: Oral bioavailability in mouse at 3 mg/kg. It is filed as ADME, organism-based. Particulars: in vivo. The method in brief: as §2
Series [8] can be described thus: Intrinsic clearance in mouse liver microsomes at 10 uM by LC-MS analysis. Particulars: read-out: CLH. Type of series: ADME, Microsome. The essentials: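 Compound at 10 μM, duplicate, 0.1% DMSO, with mouse liver microsomes at 1 mg/mL protein. Started with 1 mM NADPH and stopped at 0, 10, 30 and 60 min. Acetonitrile extracts analysed by LCMS. T1/2 taken from the slope of peak area over time, then converted to intrinsic clearance.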

Series [9] concerns Staphylococcus aureus. In words: Antibacterial activity against Staphylococcus aureus ATCC 29213 assessed as spontaneous mutant measuring frequency of resistance at 4 to 8 fold MIC relative to control. It is filed as functional, organism-based.
The nature of series [10]: Clearance in mouse at 3 mg/kg, iv. It is filed as ADME, organism-based. Also noted: dose 3 mg/kg, route intravenous. Particulars: in vivo. The method in brief:
as §2

The next series concerns the target Topoisomerase IV (Staphylococcus aureus, UniProt P0C1S7+P0C1U9). The experiment in a line: Inhibition of Staphylococcus aureus DNA topoisomerase 4 subunit ParC2/ParE2 after 60 mins by malachite green staining assay. It is filed as protein-complex assay. The essentials: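 S. aureus topo IV C2E2, 25 nM, with 0.01 mg/mL DNA in 50 mM Tris-HCl pH 7.5, 5 mM MgCl2, 0.35 M K glutamate, 0.05 mg/mL BSA, 5 mM DTT, 1% DMSO. ATP added at 1 mM to start, then 30 °C for 60 min. Malachite green read at 600 nm. IC50 calculated relative to no-compound and no-enzyme controls.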

The nature of series [11]: Cmax in rat at 3 mg/kg, po. It is filed as ADME, organism-based. Also noted: dose 3 mg/kg, route oral. Particulars: in vivo. The method in brief:
as §2

Series [12] in a line: Clearance in rat at 3 mg/kg, iv. The conditions noted are these: in vivo. More on the design: dose 3 mg/kg, route intravenous. Type of series: ADME, organism-based. The essentials:
as §2

Series [13] is described as follows: Oral bioavailability in rat at 3 mg/kg. The conditions noted are these: in vivo. Type of series: ADME, organism-based. The method in brief:
as §2

Series [14] is described as follows: AUC in rat at 3 mg/kg, iv. The conditions noted are these: plasma. More on the design: dose 3 mg/kg, route intravenous. Type of series: ADME, organism-based. The method in brief: as §2

Chain of DNA gyrase (P0A0K8 whole entry): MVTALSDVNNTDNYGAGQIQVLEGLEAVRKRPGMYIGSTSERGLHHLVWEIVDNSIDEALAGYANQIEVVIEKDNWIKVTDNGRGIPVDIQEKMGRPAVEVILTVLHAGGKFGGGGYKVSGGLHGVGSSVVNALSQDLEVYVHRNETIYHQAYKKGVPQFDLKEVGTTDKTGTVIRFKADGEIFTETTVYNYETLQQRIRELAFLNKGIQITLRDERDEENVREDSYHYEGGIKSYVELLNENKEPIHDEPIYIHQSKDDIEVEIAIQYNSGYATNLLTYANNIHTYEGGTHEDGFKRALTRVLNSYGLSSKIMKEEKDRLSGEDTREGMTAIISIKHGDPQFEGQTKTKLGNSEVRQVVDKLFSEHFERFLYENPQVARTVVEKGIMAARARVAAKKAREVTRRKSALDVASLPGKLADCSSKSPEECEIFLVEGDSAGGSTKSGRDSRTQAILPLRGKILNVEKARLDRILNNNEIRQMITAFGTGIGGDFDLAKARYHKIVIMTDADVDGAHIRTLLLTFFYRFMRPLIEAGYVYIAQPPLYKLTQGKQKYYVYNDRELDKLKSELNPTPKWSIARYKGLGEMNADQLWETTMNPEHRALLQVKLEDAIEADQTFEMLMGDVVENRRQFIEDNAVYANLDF
Chain of DNA gyrase (P20831 whole entry): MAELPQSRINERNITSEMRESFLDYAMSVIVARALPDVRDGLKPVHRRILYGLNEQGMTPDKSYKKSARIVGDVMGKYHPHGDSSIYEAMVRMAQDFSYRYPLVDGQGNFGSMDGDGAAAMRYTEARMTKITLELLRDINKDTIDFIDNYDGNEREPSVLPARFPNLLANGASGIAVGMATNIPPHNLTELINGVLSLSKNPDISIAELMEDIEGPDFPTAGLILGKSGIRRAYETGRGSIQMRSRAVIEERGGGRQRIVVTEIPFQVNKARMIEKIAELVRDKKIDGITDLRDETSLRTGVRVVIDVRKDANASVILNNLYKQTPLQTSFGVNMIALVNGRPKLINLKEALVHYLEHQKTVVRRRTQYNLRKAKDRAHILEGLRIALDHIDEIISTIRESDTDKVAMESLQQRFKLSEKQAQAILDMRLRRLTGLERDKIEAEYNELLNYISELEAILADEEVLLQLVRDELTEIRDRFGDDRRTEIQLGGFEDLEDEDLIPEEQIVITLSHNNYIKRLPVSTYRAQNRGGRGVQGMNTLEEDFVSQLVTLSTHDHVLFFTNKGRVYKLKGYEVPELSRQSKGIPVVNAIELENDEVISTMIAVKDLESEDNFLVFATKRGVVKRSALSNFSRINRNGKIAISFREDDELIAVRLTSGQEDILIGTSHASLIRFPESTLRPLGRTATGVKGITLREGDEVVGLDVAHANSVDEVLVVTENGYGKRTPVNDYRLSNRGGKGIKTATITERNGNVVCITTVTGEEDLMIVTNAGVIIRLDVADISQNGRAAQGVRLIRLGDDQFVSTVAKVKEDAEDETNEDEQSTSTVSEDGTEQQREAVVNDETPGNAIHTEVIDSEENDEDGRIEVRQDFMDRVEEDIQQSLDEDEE
Chain of Topoisomerase IV (P0C1U9 whole entry): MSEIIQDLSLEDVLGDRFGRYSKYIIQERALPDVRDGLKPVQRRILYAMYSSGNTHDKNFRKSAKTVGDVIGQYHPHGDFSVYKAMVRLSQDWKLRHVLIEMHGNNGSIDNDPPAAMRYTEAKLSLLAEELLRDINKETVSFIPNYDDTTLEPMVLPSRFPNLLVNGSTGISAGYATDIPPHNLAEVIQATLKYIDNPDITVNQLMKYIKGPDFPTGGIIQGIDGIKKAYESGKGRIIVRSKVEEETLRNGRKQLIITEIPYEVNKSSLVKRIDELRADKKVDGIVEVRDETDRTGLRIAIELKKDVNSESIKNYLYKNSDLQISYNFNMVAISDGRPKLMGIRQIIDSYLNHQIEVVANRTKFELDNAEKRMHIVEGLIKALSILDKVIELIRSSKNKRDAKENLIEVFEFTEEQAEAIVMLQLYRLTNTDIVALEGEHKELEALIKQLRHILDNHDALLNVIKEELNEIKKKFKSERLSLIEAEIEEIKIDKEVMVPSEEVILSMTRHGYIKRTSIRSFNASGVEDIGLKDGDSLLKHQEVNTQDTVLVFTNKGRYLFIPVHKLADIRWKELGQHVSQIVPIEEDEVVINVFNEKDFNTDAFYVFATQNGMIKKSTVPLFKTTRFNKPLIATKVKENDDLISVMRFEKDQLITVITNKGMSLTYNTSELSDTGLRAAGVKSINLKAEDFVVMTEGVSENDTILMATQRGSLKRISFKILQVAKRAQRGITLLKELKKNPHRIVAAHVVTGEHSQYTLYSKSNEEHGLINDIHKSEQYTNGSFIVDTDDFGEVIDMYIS
Chain of Topoisomerase IV (P0C1S7 whole entry): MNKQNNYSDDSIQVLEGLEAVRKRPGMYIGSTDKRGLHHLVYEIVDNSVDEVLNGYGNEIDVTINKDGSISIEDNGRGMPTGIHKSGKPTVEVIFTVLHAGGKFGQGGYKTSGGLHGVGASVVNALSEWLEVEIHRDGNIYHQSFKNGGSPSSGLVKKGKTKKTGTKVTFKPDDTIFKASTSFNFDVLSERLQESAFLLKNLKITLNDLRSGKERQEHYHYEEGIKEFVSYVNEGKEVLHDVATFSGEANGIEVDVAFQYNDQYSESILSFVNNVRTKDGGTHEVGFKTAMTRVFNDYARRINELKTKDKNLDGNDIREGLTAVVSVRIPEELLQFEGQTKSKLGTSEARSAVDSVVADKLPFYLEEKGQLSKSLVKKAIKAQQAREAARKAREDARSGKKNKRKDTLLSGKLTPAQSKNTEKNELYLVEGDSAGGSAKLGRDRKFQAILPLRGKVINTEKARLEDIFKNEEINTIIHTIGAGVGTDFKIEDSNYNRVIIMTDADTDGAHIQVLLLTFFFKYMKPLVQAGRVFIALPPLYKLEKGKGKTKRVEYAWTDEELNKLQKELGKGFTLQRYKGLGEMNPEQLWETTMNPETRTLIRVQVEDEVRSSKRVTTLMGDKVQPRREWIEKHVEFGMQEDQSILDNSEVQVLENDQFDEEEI

With `CCNC(=O)Nc1nc2cc(-c3cnc(N4CCC(N)(C(=O)O)CC4)nc3)cc(-c3ccccn3)c2s1`, the MIC in the series with Staphylococcus aureus [1] is greater than 16 µg/mL; in the series on Streptococcus pyogenes, 4 µg/mL (≈ 7.71 µM); in the series with Enterococcus faecalis it was greater than 16 µg/mL; with Haemophilus influenzae it was greater than 16 µg/mL. In series [2], the IC50 is 0.025 µg/mL (≈ 0.0482 µM). In [3], this compound had a solubility (kinetic) at 24 h of 25 µg/mL (≈ 48.2 µM).
On to `CCNC(=O)Nc1nc2cc(-c3cnc(N4CCC(C(=O)O)CC4)nc3)cc(-c3ccccn3)c2s1`, for which the fraction unbound in series [4] is 0.007. Besides, the MIC with Staphylococcus aureus [1] is 0.12 µg/mL (≈ 0.238 µM); in the series on Streptococcus pyogenes it was 0.03 µg/mL (≈ 0.0596 µM); in the series on Enterococcus faecalis, 0.015 µg/mL (≈ 0.0298 µM); in the series on Haemophilus influenzae, 2 µg/mL (≈ 3.97 µM). For the same compound, the AUC in series [5] worked out at 900 ng·h/mL. For the same compound, the IC50 was 19.9 nM at DNA gyrase and 23.8 nM against Topoisomerase IV. In series [6], this compound yielded a Cmax of 70 ng/mL. The same compound had a bioavailability in series [7] of 8%. Also, the CLint scaled at 10 µM in series [8] was less than 5.8 mL/min/kg. Further, in [3], the kinetic solubility at 24 h is greater than 800 µg/mL. For the same compound, the result in the series on Staphylococcus aureus [9] was inactive. The compound further registered a clearance in [10] of 55 mL/min/kg.
Regarding `CCNC(=O)Nc1nc2cc(-c3cnc(N4CCC(C)(C(=O)O)CC4)cn3)cc(-c3ccccn3)c2s1`, the MIC with Staphylococcus aureus [1] came out at 0.5 µg/mL (≈ 0.966 µM); in the series with Streptococcus pyogenes it was 0.12 µg/mL (≈ 0.232 µM); in the series on Enterococcus faecalis, 0.03 µg/mL (≈ 0.058 µM); in the series with Haemophilus influenzae, 8 µg/mL (≈ 15.5 µM). For the same compound, on DNA gyrase, half-maximal inhibition (IC50) required 38.6 nM. For the same compound, the CLint scaled at 10 µM in series [8] was less than 5.8 mL/min/kg. The kinetic solubility at 24 h in series [3] was greater than 800 µg/mL.
In the case of `CCNC(=O)Nc1nc2cc(-c3cncc(N4CCC(C)(C(=O)O)CC4)c3)cc(-c3ccccn3)c2s1`, the MIC in the series with Staphylococcus aureus [1] was determined as 1 µg/mL (≈ 1.94 µM); in the series with Streptococcus pyogenes, 0.06 µg/mL (≈ 0.116 µM); in the series with Enterococcus faecalis it was 0.06 µg/mL (≈ 0.116 µM); in the series with Haemophilus influenzae it was 4 µg/mL (≈ 7.74 µM). The IC50 at DNA gyrase is 29 nM. In addition, the kinetic solubility at 24 h in series [3] is greater than 800 µg/mL.
As for `CCNC(=O)Nc1nc2cc(-c3cnc(N4CCC(C(=O)O)(C(F)(F)F)CC4)nc3)cc(-c3ccccn3)c2s1`, the MIC in the series with Staphylococcus aureus [1] is 2 µg/mL (≈ 3.5 µM); in the series with Streptococcus pyogenes, 0.25 µg/mL (≈ 0.437 µM); in the series with Enterococcus faecalis, 0.25 µg/mL (≈ 0.437 µM); with Haemophilus influenzae, 16 µg/mL (≈ 28 µM). At DNA gyrase, this compound showed an IC50 of 28 nM. This compound also registered a solubility (kinetic) at 24 h in series [3] greater than 800 µg/mL.
For `CCNC(=O)Nc1nc2cc(-c3cnc(N4CCC(C)(C(=O)O)CC4)nc3)cc(-c3ccccn3)c2s1`, the fraction unbound in series [4] is 0.007. The MIC was found to be 0.12 µg/mL (≈ 0.232 µM) with Staphylococcus aureus [1], 0.06 µg/mL (≈ 0.116 µM) with Streptococcus pyogenes, 0.015 µg/mL (≈ 0.029 µM) in the series on Enterococcus faecalis and 2 µg/mL (≈ 3.86 µM) in the series on Haemophilus influenzae. The compound also showed a Cmax in series [11] of 1800 ng/mL. The IC50 against DNA gyrase and against Topoisomerase IV was 15.5 nM each time. In [12], the clearance was determined as 2.8 mL/min/kg. In addition, the CLint scaled at 10 µM in series [8] was less than 5.8 mL/min/kg. For the same compound, the solubility (kinetic) at 24 h in series [3] is greater than 800 µg/mL. Besides, in the series on Staphylococcus aureus [9], the result was inactive.
Take `CCNC(=O)Nc1nc2cc(-c3cnc(N4CCC(C)(C(=O)O)C4)nc3)cc(-c3ccccn3)c2s1` (configuration not stated): the MIC in the series with Staphylococcus aureus [1] was 2 µg/mL (≈ 3.97 µM); in the series on Streptococcus pyogenes, 0.5 µg/mL (≈ 0.993 µM); with Haemophilus influenzae, 4 µg/mL (≈ 7.94 µM). The same compound showed an IC50 against DNA gyrase of 79.4 nM. In series [3], this compound came in with a solubility (kinetic) at 24 h greater than 800 µg/mL.
Regarding `CCNC(=O)Nc1nc2cc(-c3cnc(N4CCCC4(C)C(=O)O)nc3)cc(-c3ccccn3)c2s1` (configuration not stated), the MIC in the series with Staphylococcus aureus [1] worked out at 0.5 µg/mL (≈ 0.993 µM); in the series on Streptococcus pyogenes, 0.06 µg/mL (≈ 0.119 µM); in the series with Enterococcus faecalis, 0.25 µg/mL (≈ 0.496 µM); in the series on Haemophilus influenzae, 1 µg/mL (≈ 1.99 µM). Besides, the midpoint of inhibition at DNA gyrase, the IC50, lay at 9.93 nM. In addition, the solubility (kinetic) at 24 h in series [3] is greater than 800 µg/mL.
With `CCNC(=O)Nc1nc2cc(-c3cnc(N4CCC(CC)(C(=O)O)CC4)nc3)cc(-c3ccccn3)c2s1`, the MIC with Staphylococcus aureus [1] stood at 0.06 µg/mL (≈ 0.113 µM); with Streptococcus pyogenes it was 0.06 µg/mL (≈ 0.113 µM); with Enterococcus faecalis it was 0.015 µg/mL (≈ 0.0282 µM); in the series with Haemophilus influenzae, 4 µg/mL (≈ 7.52 µM). Besides, the Cmax in series [11] was 3500 ng/mL; in [6] it was 6100 ng/mL. The AUC is 14300 ng·h/mL in [5] and 27700 ng·h/mL in series [14]. On DNA gyrase, this compound showed an IC50 of 22.6 nM. Besides, the clearance is 1.5 mL/min/kg in [12] and 3.5 mL/min/kg in series [10]. The results for the bioavailability in series [7] and in series [13] were 87% and 80%, respectively. Besides, the CLint scaled at 10 µM in [8] is less than 5.8 mL/min/kg. Also, in series [3], the solubility (kinetic) at 24 h is greater than 800 µg/mL.
